Test results published in ChEMBL document CHEMBL1126868, “Inhibitors of blood platelet cAMP phosphodiesterase. 4. Structural variation of the side-chain terminus of water-soluble 1,3-dihydro-2H-imidazo[4,5-b]quinolin-2-one derivatives” (J Med Chem, 1993).

Tests used:
[1] = species: Homo sapiens; experiment: Inhibition of human platelet aggregation induced by ADP after 3 min incubation with platelet rich plasma; type: functional; conditions: 0.05 h
Summary of the method: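 Human platelet-rich plasma was preincubated with drug for 3 min (standard) or 15 min, then aggregation was induced with 5.86 μM ADP. Aggregation at a range of drug concentrations was compared with vehicle-treated controls, and IC50 was taken from dose-response curves. Values are single, duplicate or triplicate (with SD) determinations.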

[2] = Aqueous solubility; type: physicochemical; conditions: read-out: S
Summary of the method: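 A 10-mg sample was placed in 0.5 mL water and diluted stepwise up to 10 mL, or until it dissolved. Solubility is reported in mg/mL.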

Structure (SMILES): CCOC(=O)N1CCC(S(=O)(=O)CCCOc2ccc3[nH]c4nc(O)nc-4cc3c2)CC1
- IC50 [1]: 650 nM
- solubility [2]: < 1000 µg/mL

Structure (SMILES): CCOC(=O)N1CCC(n2nnnc2CCCCOc2ccc3[nH]c4nc(O)nc-4cc3c2)CC1
- IC50 [1]: 100 nM
- solubility [2]: < 1000 µg/mL

Structure (SMILES): CCOC(=O)N1CCC(S(=O)(=O)CCCCOc2ccc3[nH]c4nc(O)nc-4cc3c2)CC1
- IC50 [1]: 410 nM
- solubility [2]: < 1000 µg/mL

Structure (SMILES): CCOC(=O)N1CCC(n2nnnc2CCCOc2ccc3[nH]c4nc(O)nc-4cc3c2)CC1
- IC50 [1]: 420 nM
- solubility [2]: < 1000 µg/mL

Structure (SMILES): Cl.O=C(NCCCOc1ccc2[nH]c3nc(O)nc-3cc2c1)N1CCN(CC2CCCCCC2)CC1
- IC50 [1]: 54 nM
- solubility [2]: 2000 µg/mL

Structure (SMILES): Cl.O=S(=O)(CCCCOc1ccc2[nH]c3nc(O)nc-3cc2c1)C1CCN(CC2CCCCC2)CC1
- IC50 [1]: 30 nM
- solubility [2]: 2000 µg/mL

Structure (SMILES): Cl.O=C(NCCCOc1ccc2[nH]c3nc(O)nc-3cc2c1)N1CCN(CC2CCCC2)CC1
- IC50 [1]: 94 nM
- solubility [2]: 700 µg/mL

Structure (SMILES): Cl.O=S(=O)(CCCOc1ccc2[nH]c3nc(O)nc-3cc2c1)C1CCN(CC2CCCCO2)CC1 (centres undefined)
- IC50 [1]: 34 nM
- solubility [2]: > 10000 µg/mL

Structure (SMILES): Cl.Oc1nc2cc3cc(OCCCc4nnnn4C4CCN(CC5CCCC5)CC4)ccc3[nH]c-2n1
- IC50 [1]: 9 nM
- solubility [2]: 3000 µg/mL

Structure (SMILES): Cl.O=S(=O)(CCCOc1ccc2[nH]c3nc(O)nc-3cc2c1)C1CCN(CCc2ccccc2)CC1
- IC50 [1]: 130 nM
- solubility [2]: < 5000 µg/mL

Structure (SMILES): Cl.O=S(=O)(CCCOc1ccc2[nH]c3nc(O)nc-3cc2c1)C1CCN(Cc2cccc(C(F)(F)F)c2)CC1
- IC50 [1]: 38 nM
- solubility [2]: < 5000 µg/mL

Structure (SMILES): Cl.O=S(=O)(CCCCOc1ccc2[nH]c3nc(O)nc-3cc2c1)C1CCN(Cc2ccc(F)cc2)CC1
- IC50 [1]: 67 nM
- solubility [2]: 2000 µg/mL

Structure (SMILES): Cl.Oc1nc2cc3cc(OCCCc4nnnn4C4CCN(CC5CCCCCC5)CC4)ccc3[nH]c-2n1
- IC50 [1]: 17 nM
- solubility [2]: 1000 µg/mL

Structure (SMILES): Cl.O=S(=O)(CCCOc1ccc2[nH]c3nc(O)nc-3cc2c1)N1CCN(CCc2ccccc2)CC1
- IC50 [1]: 1040 nM
- solubility [2]: < 10000 µg/mL

Structure (SMILES): Cl.Oc1nc2cc3cc(OCCCCc4nnnn4C4CCN(Cc5ccccc5)CC4)ccc3[nH]c-2n1
- IC50 [1]: 31 nM
- solubility [2]: > 5000 µg/mL

Structure (SMILES): CCC(CC)CN1CCC(n2nnnc2CCCCOc2ccc3[nH]c4nc(O)nc-4cc3c2)CC1.Cl
- IC50 [1]: 12 nM
- solubility [2]: > 5000 µg/mL

Structure (SMILES): Cl.Oc1nc2cc3cc(OCCCCc4nnnn4C4CCN(Cc5ccc(F)cc5)CC4)ccc3[nH]c-2n1
- IC50 [1]: 51 nM
- solubility [2]: > 5000 µg/mL

Structure (SMILES): CCCC(CCC)CN1CCC(n2nnnc2CCCOc2ccc3[nH]c4nc(O)nc-4cc3c2)CC1.Cl
- IC50 [1]: 82 nM
- solubility [2]: 2000 µg/mL

Structure (SMILES): CC(C)CN1CCC(n2nnnc2CCCCOc2ccc3[nH]c4nc(O)nc-4cc3c2)CC1.Cl
- IC50 [1]: 9 nM
- solubility [2]: > 10000 µg/mL

Structure (SMILES): Cl.O=S(=O)(CCCOc1ccc2[nH]c3nc(O)nc-3cc2c1)C1CCN(CCC2CCCCC2)CC1
- IC50 [1]: 48 nM
- solubility [2]: < 5000 µg/mL

Structure (SMILES): Cl.Oc1nc2cc3cc(OCCCCc4nnnn4C4CCNCC4)ccc3[nH]c-2n1
- IC50 [1]: 5330 nM
- solubility [2]: 5000 µg/mL

Structure (SMILES): Cl.Oc1nc2cc3cc(OCCCc4nnnn4C4CCNCC4)ccc3[nH]c-2n1
- IC50 [1]: 11600 nM
- solubility [2]: > 20000 µg/mL

Structure (SMILES): CCC(CC)CN1CCC(S(=O)(=O)CCCCOc2ccc3[nH]c4nc(O)nc-4cc3c2)CC1.Cl
- IC50 [1]: 21 nM
- solubility [2]: 5000 µg/mL

Structure (SMILES): Cl.Oc1nc2cc3cc(OCCCc4nnnn4C4CCN(CCc5ccccc5)CC4)ccc3[nH]c-2n1
- IC50 [1]: 83 nM
- solubility [2]: < 5000 µg/mL

Structure (SMILES): Cl.O=C(NCCCOc1ccc2[nH]c3nc(O)nc-3cc2c1)N1CCN(CCC2CCCCC2)CC1
- IC50 [1]: 72 nM
- solubility [2]: 500 µg/mL

Structure (SMILES): Cl.O=C(NCCCOc1ccc2[nH]c3nc(O)nc-3cc2c1)N1CCN(Cc2cccs2)CC1
- IC50 [1]: 160 nM
- solubility [2]: > 10000 µg/mL

Structure (SMILES): Cl.Oc1nc2cc3cc(OCCCCc4nnnn4C4CCN(CC5CCCCC5)CC4)ccc3[nH]c-2n1
- IC50 [1]: 20 nM
- solubility [2]: > 5000 µg/mL

Structure (SMILES): Cl.O=C(NCCCOc1ccc2[nH]c3nc(O)nc-3cc2c1)N1CCN(c2ncccn2)CC1
- IC50 [1]: 320 nM
- solubility [2]: 100 µg/mL

Structure (SMILES): Cl.O=C(NCCCOc1ccc2[nH]c3nc(O)nc-3cc2c1)N1CCN(CC2CCCCO2)CC1 (centres undefined)
- IC50 [1]: 160 nM
- solubility [2]: > 20000 µg/mL

Structure (SMILES): Cl.O=C(NCCCOc1ccc2[nH]c3nc(O)nc-3cc2c1)N1CCN(CCc2ccccc2)CC1
- IC50 [1]: 300 nM
- solubility [2]: 250 µg/mL

Structure (SMILES): Cl.O=C(NCCCOc1ccc2[nH]c3nc(O)nc-3cc2c1)N1CCN(Cc2ccsc2)CC1
- IC50 [1]: 280 nM
- solubility [2]: 3000 µg/mL

Structure (SMILES): Cl.O=C(NCCCOc1ccc2[nH]c3nc(O)nc-3cc2c1)N1CCNCC1
- IC50 [1]: 8150 nM
- solubility [2]: > 20000 µg/mL

Structure (SMILES): Cl.O=S(=O)(CCCOc1ccc2[nH]c3nc(O)nc-3cc2c1)N1CCN(CCC2CCCCC2)CC1
- IC50 [1]: 2040 nM
- solubility [2]: < 5000 µg/mL

Structure (SMILES): Cl.O=C(NCCCOc1ccc2[nH]c3nc(O)nc-3cc2c1)N1CCN(c2ccccn2)CC1
- IC50 [1]: 690 nM
- solubility [2]: 500 µg/mL

Structure (SMILES): Cl.O=S(=O)(CCCOc1ccc2[nH]c3nc(O)nc-3cc2c1)C1CCNCC1
- IC50 [1]: > 66000 nM
- solubility [2]: > 10000 µg/mL

Structure (SMILES): Cl.O=S(=O)(CCCCOc1ccc2[nH]c3nc(O)nc-3cc2c1)C1CCNCC1
- IC50 [1]: 14800 nM
- solubility [2]: > 10000 µg/mL

Structure (SMILES): CCCC(CCC)CN1CCN(C(=O)NCCCOc2ccc3[nH]c4nc(O)nc-4cc3c2)CC1.Cl
- IC50 [1]: 130 nM
- solubility [2]: 500 µg/mL

Structure (SMILES): Cl.O=C(NCCCOc1ccc2[nH]c3nc(O)nc-3cc2c1)N1CCC(N2CCCCC2)CC1
- IC50 [1]: 9860 nM
- solubility [2]: > 20000 µg/mL

Structure (SMILES): Cl.O=S(=O)(CCCOc1ccc2[nH]c3nc(O)nc-3cc2c1)N1CCN(c2nc3ccccc3o2)CC1
- IC50 [1]: 2410 nM
- solubility [2]: > 20000 µg/mL

Structure (SMILES): CC(C)CN1CCN(C(=O)NCCCOc2ccc3[nH]c4nc(O)nc-4cc3c2)CC1.Cl
- IC50 [1]: 180 nM
- solubility [2]: > 20000 µg/mL

Structure (SMILES): Cl.O=S(=O)(CCCOc1ccc2[nH]c3nc(O)nc-3cc2c1)N1CCN(c2nc3ccccc3s2)CC1
- IC50 [1]: 4880 nM
- solubility [2]: 1000 µg/mL

Structure (SMILES): COc1ccc(CN2CCN(S(=O)(=O)CCCOc3ccc4[nH]c5nc(O)nc-5cc4c3)CC2)cc1.Cl
- IC50 [1]: 460 nM
- solubility [2]: > 20000 µg/mL

Structure (SMILES): CC(C)CN1CCC(n2nnnc2CCCOc2ccc3[nH]c4nc(O)nc-4cc3c2)CC1.Cl
- IC50 [1]: 9.4 nM
- solubility [2]: > 10000 µg/mL

Structure (SMILES): CCCC(CCC)CN1CCC(S(=O)(=O)CCCOc2ccc3[nH]c4nc(O)nc-4cc3c2)CC1.Cl
- IC50 [1]: 230 nM
- solubility [2]: 1000 µg/mL

Structure (SMILES): Cl.Oc1nc2cc3cc(OCCCc4nnnn4C4CCN(CC5CCCCO5)CC4)ccc3[nH]c-2n1 (centres undefined)
- IC50 [1]: 71 nM
- solubility [2]: > 10000 µg/mL

Structure (SMILES): Cl.O=S(=O)(CCCCOc1ccc2[nH]c3nc(O)nc-3cc2c1)C1CCN(Cc2ccccc2)CC1
- IC50 [1]: 42 nM
- solubility [2]: 5000 µg/mL

Structure (SMILES): CC(C)CN1CCC(S(=O)(=O)CCCOc2ccc3[nH]c4nc(O)nc-4cc3c2)CC1.Cl
- IC50 [1]: 27 nM
- solubility [2]: > 10000 µg/mL

Structure (SMILES): Cl.O=S(=O)(CCCOc1ccc2[nH]c3nc(O)nc-3cc2c1)N1CCN(Cc2cccc(C(F)(F)F)c2)CC1
- IC50 [1]: 320 nM
- solubility [2]: 2000 µg/mL

Structure (SMILES): Cl.O=S(=O)(CCCOc1ccc2[nH]c3nc(O)nc-3cc2c1)N1CCNCC1
- IC50 [1]: 15500 nM
- solubility [2]: > 20000 µg/mL

Structure (SMILES): Cl.Cl.O=C(NCCCOc1ccc2[nH]c3nc(O)nc-3cc2c1)N1CCN(Cc2ccc(Cl)cc2)CC1
- IC50 [1]: 290 nM
- solubility [2]: 200 µg/mL

Structure (SMILES): Cl.Cl.O=S(=O)(CCCOc1ccc2[nH]c3nc(O)nc-3cc2c1)N1CCN(Cc2ccc(Cl)cc2)CC1
- IC50 [1]: 530 nM
- solubility [2]: > 20000 µg/mL

Structure (SMILES): O=CN1CCN(S(=O)(=O)CCCOc2ccc3[nH]c4nc(O)nc-4cc3c2)CC1
- IC50 [1]: 13000 nM
- solubility [2]: < 1000 µg/mL
